From paper PMC8266733 (Acta physiologica (Oxford, England), 2021)
Entries after “also recorded” stand apart in the source; their conditions may differ.

Assays:
[1] = system: Hela-Parkin or Hela-Parkin/USP30 cells
[2] = system: HeLa-Parkin cells expressing USP30; assay: FACS analysis of A/O-induced mitophagy using mt-Keima fluorescence; format: cell-based
Summary of the method: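 HeLa-Parkin and HeLa-Parkin cells with lentivirally expressed Myc-USP30, stably expressing mt-Keima, grown in DMEM/10% FBS. Pretreated with DMSO or test compound at 3 μg/ml, then exposed to 1 μM oligomycin plus 1 μM antimycin A for 1.5 h (legend: 2 h). Cells were trypsinized, PBS-washed and resuspended in PBS. Flow cytometry scored cells with lysosomal (pH 4) mt-Keima.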

USP30 [3] = biological target: T1, USP30 (Homo sapiens, UniProt Q70CQ3); details: this compound and similar structures; cited from earlier work
T1 sequence (Q70CQ3 1-517): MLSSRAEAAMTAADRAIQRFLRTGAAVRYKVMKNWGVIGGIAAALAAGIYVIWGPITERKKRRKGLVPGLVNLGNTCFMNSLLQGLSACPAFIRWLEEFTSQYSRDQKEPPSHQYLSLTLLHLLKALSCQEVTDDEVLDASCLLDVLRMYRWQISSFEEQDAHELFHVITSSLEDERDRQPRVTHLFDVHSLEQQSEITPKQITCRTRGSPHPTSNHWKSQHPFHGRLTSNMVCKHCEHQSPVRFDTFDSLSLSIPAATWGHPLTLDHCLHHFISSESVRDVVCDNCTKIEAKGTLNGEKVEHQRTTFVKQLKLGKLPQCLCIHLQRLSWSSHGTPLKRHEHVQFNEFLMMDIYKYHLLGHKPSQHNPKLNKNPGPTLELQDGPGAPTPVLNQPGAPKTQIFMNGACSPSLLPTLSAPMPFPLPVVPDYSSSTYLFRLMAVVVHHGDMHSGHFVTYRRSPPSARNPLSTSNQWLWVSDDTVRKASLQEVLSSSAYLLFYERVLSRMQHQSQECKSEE

[4] = system: Hela-Parkin and Hela-Parkin cells expressing USP30; assay: Seahorse assay of oxygen consumption; format: cell-based; details: 24 h of ST-539 treatment at high dose
[5] = Plasma pharmacokinetics after i.p. injection, LC-MS/MS; format: in vivo; details: 25 mg/kg i.p., mice
Summary of the method: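 Adult male mice were dosed once at 25 mg/kg i.p. with test compound in 1% DMSO/sesame oil. Serial blood was taken at 0.083, 0.25, 0.5, 1, 2, 4 and 8 h, with terminal cardiac puncture at 24 h, into K2EDTA tubes kept on ice. Plasma was frozen at −70 °C and assayed by LC-MS/MS (n=3 per time point). Parameters were derived from the concentration-time curve.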

[6] = Tissue concentrations 24 hours post-dose, LC/MS/MS; format: in vivo; details: 25 mg/kg i.p., Male C57BL/6 Mice
Summary of the method: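 Mice were given a single 25 mg/kg i.p. dose of test compound in 1% DMSO/sesame oil and euthanized at 24 h. Transcardial perfusion preceded brain collection; heart was also harvested. Tissues were rinsed in cold distilled water, blotted dry, weighed and stored on dry ice. Concentrations (ng/g) were measured by LC/MS/MS.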

mt-Keima mice [7] = assay: In vivo mitophagy in mt-Keima mice
Summary of the method: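 mt-Keima mice of both sexes received test compound in 1% DMSO/sesame oil at 25 mg/kg/day i.p. for five doses; controls got vehicle (n=4 control, n=5 treated). In heart and liver sections, mt-Keima was excited sequentially at 458 and 561 nm with 570–695 nm emission. Four images per tissue were averaged and normalized to the control mean (set to one). Heart and liver LC3 I/II were immunoblotted against actin.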

WT and Mfn2−/− MEF cells = assay: Mitochondrial morphology by confocal microscopy; format: cell-based, mouse; details: 3 or 10 μg/ml ST-539, 24 h
USP30 [8] = biological target: T1, USP30; assay: TOM20 ubiquitination and turnover; format: cell-based
Summary of the method: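 HeLa-Parkin cells, with or without lentivirally expressed Myc-USP30, were pretreated with test compound at several concentrations. They were then exposed to 5 μM oligomycin plus 5 μM antimycin A for up to 18 h, with 10 μM QVD during 18 h exposures. RIPA lysates (pH 8.0, on ice) were immunoblotted for ubiquitinated TOM20, TOM20, TOM40 and TIM23 with infrared detection. Three independent experiments.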

mt-Keima mice [9] = details: mouse, in vivo
[10] = system: Hela cells, Hela cells expressing YFP-Parkin and PINK1 KO Hela cells expressing YFP-Parkin; format: cell-based
Summary of the method: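 Parental HeLa, HeLa stably expressing YFP-Parkin, and PINK1 KO HeLa expressing YFP-Parkin were pretreated with test compound at 1 or 3 μg/ml. They were then given 5 μM oligomycin plus 5 μM antimycin A; the 18 h exposure included 10 μM QVD. Cells were lysed on ice in RIPA buffer (pH 8.0, protease inhibitors) and blotted for TOM20 ubiquitination, TOM20 and NDP52. Infrared secondaries were imaged; three independent experiments.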

For `N#CC(C#N)=NNc1ccc(OC(F)(F)F)cc1` [FCCP, Carbonyl cyanide-p-trifluoromethoxyphenylhydrazone], the “TMRM staining (mitochondrial membrane potential)” value [1] was “significant loss of staining”.

For `CC(C)(C)NS(=O)(=O)c1cccc2c(NC(=O)C(Cc3ccccc3)NC(=O)c3ccccc3)cccc12` (stereo not shown) [ST-539], the “A/O induced mitophagy (lysosomal positive mt-Keima)” value ([2]; ST-539 3μg/ml prior to A/O, HeLa-Parkin cells expressing USP30) is given as “restored A/O induced mitophagy”, the “mitophagy in the absence of mitochondrial stress” value ([2]; cellular studies, no mitochondrial stress) is given as “minimal change” and the “inhibition of USP30 enzyme function in vitro” value (USP30 [3]) is given as “selectively inhibit USP30 enzyme function”. The “basal and maximal respiration” value [4] was “slight increase”, the AUC0-inf [5] was 4240 ng·h/mL and the AUC0-last [5] was 4162 ng·h/mL. For the same compound, the Cmax [5] was 1427 ng/mL, the MRT0-inf [5] was 4.27 h and the MRT0-last [5] was 3.86 h. The Tlast [5] was 24.0 h, the Tmax [5] was 1.33 h and the “area under the plasma drug concentration-time curve (AUC)” value [5] was ~ 4.2 μg•h/ml. The “maximum plasma concentration (Cmax)” value [5] was “about 1.4 μg/ml”, the “Tissue concentration, Brain, Mean” value [6] was 17.4 ng/g and the “Tissue concentration, Heart, Mean” value [6] was 37.0 ng/g. The “LC3-II/LC3-I ratio (LC3 I/II immunoblotting)” value (mt-Keima mice [7]; 25mg/kg/day for 5 days, heart versus control hearts) was “increase; also recorded: increased levels of LC3-II”, the “cardiac mitophagy (mt-Keima red signal in the heart tissue)” value (mt-Keima mice [7]; 25mg/kg/day i.p. for 5 days, heart) was “marked induction of the red signal” and the “mitophagic flux in the hippocampus of the brain” value (mt-Keima mice [7]; 25mg/kg/day i.p. for 5 days, hippocampus (data not shown)) was “remains unchanged”. For the same compound, the “mitophagic flux in the liver” value (mt-Keima mice [7]; 25mg/kg/day i.p. for 5 days, liver) was “remains unchanged”, the elongation of mitochondria (WT and Mfn2−/− MEF cells; Mfn2−/− MEF cells) was “did not induce the elongation of mitochondria significantly” and the mitochondrial morphology (WT and Mfn2−/− MEF cells; wild type MEFs) was “failed to change the mitochondrial morphology”. The “TIM23 and TOM40 degradation” value (USP30 [8]; 18h A/O treatment, Hela-Parkin cells overexpressing USP30) was “restored TIM23 and TOM40 degradation”, the “TOM20 ubiquitination versus ST-539 dosage” value (USP30 [8]; A/O treatment, ST-539 at indicated concentrations) was “close correlation” and the “loss of TOM20 protein level” value (USP30 [8]; ST-539 at 10 μg/ml, A/O treatment, in the presence of USP30) was ~ 90%. The “safety of the current dosage in mice” value (mt-Keima mice [9]) was “appears to be safe”, the “A/O induced TOM20 ubiquitination and decline in TOM20 level” value ([10]; cells expressing ectopic Parkin and endogenous PINK1, ST-539 1 or 3μg/ml) was “further potentiated” and the “TOM20 ubiquitination independent of PINK1/Parkin” value ([10]; long term treatment (18 h), 3μg/ml ST-539, WT Hela or PINK1 KO cells) was “did not promote TOM20 ubiquitination”.
